Values after ≈ are worked out from the molar mass of the structure shown.
Columns and labels:
[1] = tested on: MCF7; assay: Cytotoxicity against human MCF7 cells assessed as inhibition of cell proliferation after 48 hrs by MTT assay; type: functional, cell-based; conditions: MCF7, 48 h
In short: (§1)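 Cells seeded at 8 × 10³ per well in complete medium, incubated overnight at 37°C, 5% CO2, then exposed to a range of compound concentrations (DMSO solutions; 0.1% DMSO negative control, etoposide positive control) for 48 h at 37°C. Viability by MTT, absorbance 570 nm. IC50 from dose-response curves, mean ± SE of at least three independent experiments.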

[2] = tested on: HepG2; assay: Cytotoxicity against human HepG2 cells assessed as inhibition of cell proliferation after 48 hrs by MTT assay; type: functional, cell-based; conditions: HepG2, 48 h; in short: as §1
[3] = tested on: SW480; assay: Cytotoxicity against human SW480 cells assessed as inhibition of cell proliferation after 48 hrs by MTT assay; type: functional, cell-based; conditions: SW480, 48 h; in short: as §1
[4] = Antioxidant activity assessed as ferric ion reduction by measuring FeSO4 equivalents reducing Fe3+-TPTZ to Fe2+-TPTZ at 5 ug/ml after 25 mins by FRAP assay; type: functional
In short: (§2)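 FRAP reagent: 10 mM TPTZ in 40 mM HCl, 20 mM FeCl3·6H2O and 300 mM acetate buffer pH 3.6 (1:1:10). 20 µl sample (tested 5 to 100 µg/ml) mixed with 150 µl reagent, incubated 37°C for 25 min, absorbance at 593 nm. Values as µM FeSO4·7H2O equivalents from calibration curve; ascorbic acid as standard.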

[5] = Antioxidant activity assessed as ferric ion reduction by measuring FeSO4 equivalents reducing Fe3+-TPTZ to Fe2+-TPTZ at 10 ug/ml after 25 mins by FRAP assay; type: functional; in short: as §2
[6] = Antioxidant activity assessed as ferric ion reduction by measuring FeSO4 equivalents reducing Fe3+-TPTZ to Fe2+-TPTZ at 20 ug/ml after 25 mins by FRAP assay; type: functional; in short: as §2
[7] = Antioxidant activity assessed as ferric ion reduction by measuring FeSO4 equivalents reducing Fe3+-TPTZ to Fe2+-TPTZ at 40 ug/ml after 25 mins by FRAP assay; type: functional; in short: as §2
[8] = Antioxidant activity assessed as ferric ion reduction by measuring FeSO4 equivalents reducing Fe3+-TPTZ to Fe2+-TPTZ at 80 ug/ml after 25 mins by FRAP assay; type: functional; in short: as §2
[9] = Antioxidant activity assessed as ferric ion reduction by measuring FeSO4 equivalents reducing Fe3+-TPTZ to Fe2+-TPTZ at 100 ug/ml after 25 mins by FRAP assay; type: functional; in short: as §2
[10] = Antioxidant activity assessed as DPPH radical scavenging activity incubated for 30 mins under dark condition by spectrophotometric method; type: functional
In short: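 Test compounds dissolved in DMSO; 20 µl sample mixed with 250 µl DPPH in methanol (working solution diluted from 0.5 mM methanolic stock to absorbance […] at 517 nm). Kept 30 min at room temperature in dark, absorbance read at 517 nm against compound-free control; ascorbic acid standard. Triplicates; % inhibition from control vs sample absorbance; IC50 reported.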

COc1cc([C@@H]2c3cc4c(cc3[C@@H](O[C@@H]3O[C@@H]5CO[C@@H](C)O[C@H]5[C@H](O)[C@H]3O)[C@H]3COC(=O)[C@H]23)OCO4)cc(OC)c1O [ETOPOSIDE]
IC50 [1]: 3.1 µg/mL (≈ 5.27 µM)
IC50 [2]: 6.2 µg/mL (≈ 10.5 µM)
IC50 [3]: 7.7 µg/mL (≈ 13.1 µM)

O=C1O[C@H]([C@@H](O)CO)C(O)=C1O [ASCORBIC ACID]
Activity [4]: 74.9 µMequiv
Activity [5]: 124 µMequiv
Activity [6]: 216 µMequiv
Activity [7]: 310 µMequiv
Activity [8]: 397 µMequiv
Activity [9]: 484 µMequiv
IC50 [10]: 9.6 µg/mL (≈ 54.5 µM)

Nc1nc(N2CCOCC2)sc1C(=O)c1cc2ccccc2oc1=O
IC50 [1]: 9.8 µg/mL (≈ 27.4 µM)
IC50 [2]: 34.8 µg/mL (≈ 97.4 µM)
IC50 [3]: 20.5 µg/mL (≈ 57.4 µM)
Activity [4]: 111 µMequiv
Activity [5]: 142 µMequiv
Activity [6]: 205 µMequiv
Activity [7]: 345 µMequiv
Activity [8]: 384 µMequiv
Activity [9]: 605 µMequiv
IC50 [10]: 25.8 µg/mL (≈ 72.2 µM)

Nc1nc(N2CCN(Cc3ccccc3)CC2)sc1C(=O)c1cc2ccccc2oc1=O
IC50 [1]: 11.6 µg/mL (≈ 26 µM)
IC50 [2]: 32 µg/mL (≈ 71.7 µM)
IC50 [3]: 23.4 µg/mL (≈ 52.4 µM)
Activity [4]: 88.5 µMequiv
Activity [5]: 134 µMequiv
Activity [6]: 198 µMequiv
Activity [7]: 226 µMequiv
Activity [8]: 229 µMequiv
Activity [9]: 444 µMequiv
IC50 [10]: 31.7 µg/mL (≈ 71 µM)
